# Screens from PubChem.
# Hits are enriched below; roughly 4.2% of the tested compounds scored in any of these assays.
# KCC2 mod = modulators of human KCC2 chloride dependent transport; Q9H2X9; KCC2 cells, thallium flux FluoZin-2 fluorescence; B-score of Tl+ flux slope (higher = more flux/activation; lower = inhibition) at 10 µM; 190,000 compounds, 2.2% hits; AID 1456;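 active = thallium flux slope and its plate-corrected score both differing from the plate sample mean at a set confidence after two filtering rounds, in either direction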;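 note: slope of fluorescence scaled to starting intensity during 10 to 20 s after thallium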
# WT yeast gro inh = growth inhibition of WT yeast, mitochondrial fusion screen; mitochondrial fusion phenotypic screen, WT strain; inhibition, % at 10 µM; 190,000 compounds, 2.1% hits; in the data active = inhibition above about 58%; tested in S. cerevisiae
# Rad51 HR inh = blocks human Rad51 in homologous recombination. inhibition, % at 10 µM. hRad51 DNA strand exchange, fluorescence dequenching. 200,000 compounds, 0.085% hits. Q06609;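 active = inhibition above 40% at the single screening dose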;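 note: 0% = DMSO control wells and 100% = blanks with heterologous ssDNA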
# Target sequence (Q06609 whole entry, looked up): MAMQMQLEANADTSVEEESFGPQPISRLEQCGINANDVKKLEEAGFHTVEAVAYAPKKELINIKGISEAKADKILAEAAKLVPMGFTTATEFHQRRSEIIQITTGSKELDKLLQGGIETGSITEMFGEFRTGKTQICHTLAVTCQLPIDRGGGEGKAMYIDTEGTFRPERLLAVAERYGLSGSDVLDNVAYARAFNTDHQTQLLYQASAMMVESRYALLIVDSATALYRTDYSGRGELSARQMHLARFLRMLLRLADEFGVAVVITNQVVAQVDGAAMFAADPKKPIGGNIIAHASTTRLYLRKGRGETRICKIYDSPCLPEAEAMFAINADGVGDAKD
#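 Material: hRad51 filaments on single-stranded DNA; Reagent: Donor/quencher-labelled 47-bp dsDNA substrate; Compound: 10 µM final, single point; Schedule: 37 °C 15-min filament assembly, 30-min compound preincubation, 15-min exchange; Technique: FRET fluorescence, excitation 485 nm, emission 520 nm; Benchmarks: control wells and blank wells on each plate.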
# Autophagy mod = modulators of autophagy; 190,000 compounds, 0.98% hits; AID 463193; calls only at 10 µM (by protocol); MEF GFP-LC3 puncta imaging; test concentration mostly 10 µM;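 active = percentage of spot-positive cells more than 3 SD above its plate mean, without a fluorescence outlier flag or 80% toxicity; inconclusive = no clear call, values can overlap the other calls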;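 note: spot-positive cell cutoff set from DMSO-treated cells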
# Ins promoter up = MIN6 insulin promoter up-regulation. MIN6 insulin promoter-GFP reporter, high-content imaging; hits give high values. z-score at 5 µM. 190,000 compounds, 0.3% hits;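 active = z-score above 3 at 5 µM with at least 500 cells counted in the well; inconclusive = wells under 500 cells, flagged as cytotoxic or low count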
# SKKanGAS inh = SKKanGAS growth inhibition; S. pyogenes SKKanGAS, kanamycin growth, BacTiter-Glo, 6 h; inhibition, % at 7.5 µM; AID 1662; 300,000 compounds, 1.3% hits;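 active = mean replicate score, as percent of positive control median, at least 50; inconclusive = mean below 50 but one replicate at or above 50; inactive = mean and every replicate below 50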;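 note: strain carries kanamycin resistance gene driven by streptokinase promoter and grows in 40 µg/ml kanamycin; loss of luminescence reflects streptokinase promoter inhibition or plain growth inhibition; 0% = median of DMSO wells and 100% = positive control at its reference dose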
# KCC2 sec1 = KCC2 (human) modulation, secondary assay. shares compounds with KCC2 mod. HEK293-KCC2, thallium flux, FluoZin2 fluorescence; hits give high values. normalised thallium flux (F/F0 slope) at 10 µM. 3,700 compounds, 15% hits. AID 1713;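 active = thallium flux slope above the same plate's solvent-only control mean plus 3 SD; inconclusive = the two replicate wells disagree; inactive = no significant difference from solvent-only control wells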
# KCC2 bumet counter = thallium flux persisting under bumetanide in KCC2 cells, counter-screen secondary assay | HEK293-KCC2 + bumetanide/ouabain, thallium flux FluoZin2; hits give high values | normalized thallium flux at 10 µM | shares compounds with KCC2 mod | 3,700 compounds, 49% hits;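 active = thallium entry rate above the same plate's blocked-transporter control wells by more than 3 SD; inconclusive = the two repeat wells disagree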;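 note: raw slope of fluorescence over initial fluorescence between 10 and 20 s after thallium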
# KCC2 secondary2 = KCC2 (human) modulation, second secondary assay; shares compounds with KCC2 mod; HEK293-KCC2, thallium flux FluoZin2 fluorescence; actives lie on both sides; F/F0 rise rate, 10–20 s post-thallium; normalized thallium flux at 10 µM; 3,700 compounds, 23% hits; AID 1715;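 active = thallium flux slope more than 3 SD above or below the plate's solvent-only control mean, mostly below; inconclusive = the two repeat wells disagreed; inactive = no significant shift from solvent-only controls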;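 note: raw slope with 0.1% DMSO as baseline and bumetanide as block control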
# HEK counter1 = acts in parental HEK cells, KCC2 counter-screen. shares compounds with KCC2 mod. HEK293 parental cells, thallium flux FluoZin2, ouabain; baseline-ratio fluorescence slope, 10–20 s after thallium. thallium flux rate (normalised fluorescence) at 10 µM. 3,700 compounds, 46% hits;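 active = thallium flux rate significantly above the same plate's solvent-only control wells, beyond their mean plus 3 SD; inconclusive = the two replicate wells gave conflicting results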
# KCC2 ouabain = modulates human KCC2 on retest with ouabain; HEK293-KCC2, thallium flux FluoZin2 fluorescence; bidirectional: low = inhibitor, high = activator; AID 1717; raw Tl+ flux slope (below DMSO = inhibition, above = activation) at 10 µM; shares compounds with KCC2 mod; 3,700 compounds, 48% hits;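 active = thallium flux slope beyond 3 SD from same-plate DMSO control mean in most replicates, usually higher, sometimes lower; inconclusive = repeat tests gave conflicting results; inactive = no significant difference from controls in most replicates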;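 note: slope of initial-normalized fluorescence between seconds 10 and 20 after thallium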
# HEK counter2 = parental HEK flux effect, counter-screen 2. shares compounds with KCC2 mod. HEK293 parental, thallium flux FluoZin-2 fluorescence slope. thallium flux slope at 10 µM. 3,700 compounds, 33% hits. AID 1718;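 active = thallium flux slope above the same plate's solvent-control mean plus 3 SD in both duplicate wells; inconclusive = duplicate wells that disagreed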;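 note: run without ouabain in cells lacking the KCC2 cotransporter; slope of fluorescence scaled to its starting value between 10 and 20 s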
# Numbers without * were called inactive; i = inactive; u = inconclusive; x = no result shown; + = active, no number.
SMILES,KCC2 mod,WT yeast gro inh,Rad51 HR inh,Autophagy mod,Ins promoter up,SKKanGAS inh,KCC2 sec1,KCC2 bumet counter,KCC2 secondary2,HEK counter1,KCC2 ouabain,HEK counter2
O=C(Nc1nnc(-c2ccco2)o1)c1ccc(Cl)cc1,29*,65*,x,i,0.12,87*,0.032*,0.069*,u,0.031*,0.06*,0.017*
Brc1cccc(-c2nnc(SCc3nc4ccccc4[nH]3)o2)c1,20*,56,x,i,-0.16,2,0.0075,0.0054,0.032,0.0077,0.019,0.01
COC(=O)CCCC1=CC2=C(c3ccccc3)C(=O)C(C)(OC(=O)C3CCCC3)C(=O)C2=CN1CCc1c[nH]c2ccccc12 (centres undefined),0.22,x,-5,x,-0.29,13,x,x,x,x,x,x
Nc1nc(-c2ccccc2)c(-c2ccccc2)n1N,x,x,x,x,x,-2,x,x,x,x,x,x
Cc1ccccc1NC(=O)CSCc1cc(=O)n2ccsc2n1,x,x,x,x,x,-4,x,x,x,x,x,x
CC(C)=NOCC(=O)Nn1c(COc2c(C)cccc2C)nc2ccccc2c1=O,x,x,x,x,x,-4,x,x,x,x,x,x
Cc1sc(-n2c(C)cc(/C=C3\SC(=S)NC3=O)c2C)c(C#N)c1C,9*,77*,-32,i,x,37,0.0063,0.016*,0.031,0.016*,u,u
O=C(Nc1ccncc1)Nc1cccc(C(F)(F)F)c1,x,x,x,x,x,-10,x,x,x,x,x,x
CCOCCCn1c(=S)[nH]c2cc3c(cc2c1=O)OCO3,5.7*,2,x,i,0.12,6,u,0.043*,0.035,0.019*,0.04*,u
CCOC(=O)c1c(C(C)(C)C)oc2ccc(O)cc12,-6.2*,-20,5,i,-0.65,x,0.008,0.0063,0.035,0.0079,u,0.01
C/C(=N\NC(=S)Nc1cc(S(=O)(=O)N2CCOCC2)ccc1Cl)c1ccc(N2CCOCC2)cc1,1.4,x,x,x,-1.3,16,x,x,x,x,x,x
O=C(/C=C/Nc1nccs1)C(F)(F)Cl,8.9*,16,-4,i,-1.2,5,u,0.017*,0.038*,0.016*,u,0.015*
CN1CCN(C(=S)NC(=O)c2ccc(S(=O)(=O)N3CCOCC3)cc2)CC1,0.013,22,4,i,0.66,2,x,x,x,x,x,x
Cc1cc(S(=O)(=O)N(C)CCc2ccccc2)ccc1-n1cnnn1,-4.6*,12,3,i,-0.66,-5,0.0082,0.0047,0.024*,0.0074,0.016*,0.01
Cc1cccc(NC(=S)N=Nc2c(O)[nH]c3ccccc23)c1,17*,59*,19,i,-2.6,97*,u,0.032*,0.028,0.015*,0.046*,u
CC(C)(C)c1csc(NNC(=O)c2ccc(Cl)cc2)n1,24*,x,11,x,-0.48,90*,0.01,0.03*,0.035,0.037*,0.032*,0.014*
O=C1c2ccc([N+](=O)[O-])cc2C(=O)N1Cc1cccnc1,x,x,x,x,x,-2,x,x,x,x,x,x
CC(C)C(=O)Nc1cc2c3c(c1)CCN3C(=O)CC2,x,x,x,x,x,-2,x,x,x,x,x,x
CCCn1c2c(c(=N)c3c1CCC3)CCCC2,0.00028,10,-1,i,-0.38,-8,x,x,x,x,x,x
O=C(Nc1ccccc1C(F)(F)F)N1CCN(c2ccccn2)CC1,-1.1,-15,3,i,0.19,-2,x,x,x,x,x,x
COc1ccccc1/C=N/NC(=S)NCc1ccco1,4.3,x,x,x,-0.3,2,x,x,x,x,x,x
Cc1ccccc1NC(=O)NC1(C(=O)NCc2ccco2)CCCCC1,x,x,x,x,x,2,x,x,x,x,x,x
O=C(NC(=S)NCc1ccccc1)c1ccccc1,22*,25,-3,i,0.11,-1,0.0063,0.036*,0.043*,0.029*,0.038*,0.03*
COC(=O)[C@H](Cc1ccccc1)NC(=O)N1CCN(c2ccc(F)cc2)CC1,-0.042,x,5,x,-0.28,-2,x,x,x,x,x,x
CCN(CC)S(=O)(=O)c1cc(NC(=O)CNc2cccc(S(=O)(=O)N3CCCC3)c2)ccc1C,x,x,x,x,x,3,x,x,x,x,x,x
SMILES,KCC2 mod,WT yeast gro inh,Rad51 HR inh,Autophagy mod,Ins promoter up,SKKanGAS inh,KCC2 sec1,KCC2 bumet counter,KCC2 secondary2,HEK counter1,KCC2 ouabain,HEK counter2
Cc1ccc2[nH]c3c(N4CCN(Cc5ccccc5)CC4)ncnc3c2c1,x,25,1,i,x,3,0.0064,0.005,0.022*,0.0076,u,0.011
C=C(C)Cn1c(=S)[nH]c2ccccc2c1=O,25*,-13,-1,i,-6.6,-1,0.014*,0.074*,0.031,0.024*,0.049*,0.014*
CC(C)(C)SCCNC(=O)/C=C/c1cccc([N+](=O)[O-])c1,3.7*,-12,0,i,-0.13,-7,0.0093,0.0063,0.033,0.0047,0.02,0.011
Cc1ncoc1C(=O)N1CCCC(C(=O)c2ccc(-c3ccccc3)cc2)C1 (centres undefined),-3.3*,68*,-4,i,-0.27,3,u,0.0062,0.03,0.0065,0.021*,u
O=c1c2cccnc2[nH]c(=S)n1CCCN1CCN(c2ccccc2F)CC1,20*,-2,x,+,-0.75,-1,0.013*,0.076*,0.038,0.039*,0.058*,0.013*
O=C(CC1SC(=Nc2ccccc2)N(CCO)C1=O)Nc1ccccc1 (centres undefined),-0.98,-26,2,i,0.83,-9,x,x,x,x,x,x
C/C(=N/NC(=O)c1ccc2c(c1)OCO2)c1ccc(Br)s1,6.3*,6,-47,i,-0.41,14,0.01,0.015*,0.034,u,u,u
CCOc1ccc(Nc2nc(Cc3nnc(SCC(=O)O)o3)cs2)cc1,x,-3,3,i,0.71,-3,0.005,0.005,0.027,0.0077,0.015*,0.011
CCCOc1ccc(CN(CCC#N)C(=S)NC(=O)c2ccccc2)cc1,80*,73,6,i,-0.29,44,0.055*,0.11*,0.074*,0.1*,0.11*,0.055*
CC(=O)N1CCN(c2cc3c(cc2F)c(=O)c(C(=O)O)cn3C2CC2)CC1,0.061,-32,-6,i,-0.19,u,x,x,x,x,x,x
